ChEMBL document CHEMBL1156229, “Pharmacophore development and application toward the identification of novel, small-molecule autotaxin inhibitors” (J Med Chem, 2010)

Molecular target: Autotaxin (Homo sapiens, UniProt Q13822)
Experiment: Inhibition of human recombinant C-terminal FLAG-tagged autotaxin expressed in baculovirus-infected Sf9 cells assessed as FS-3 hydrolysis at 10 uM relative to control
In short: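 Single-dose screen: inhibitor 10 μM final, purified recombinant human ATX 8.3 nM, FS-3 1 μM, fatty acid free BSA 30 μM in Tris pH 8 buffer (1 mM MgCl2, 1 mM CaCl2, 3 mM KCl, 140 mM NaCl), 37 °C. Fluorescence (ex 485/em 538) read every 2 min; percent activity vs vehicle after no-ATX subtraction at 1 h; mean ± SD of three wells.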

## O=C(Nc1ccc2c(O)cc(S(=O)(=O)O)cc2c1)Nc1ccc2c(O)c(/N=N/c3ccc4cc(S(=O)(=O)O)ccc4c3)c(S(=O)(=O)O)cc2c1
  inhibition: 36%

## Cc1ccc(Nc2cccc3c2C(=O)c2cccc(Nc4ccc(C)cc4S(=O)(=O)O)c2C3=O)c(S(=O)(=O)O)c1
  inhibition: 6%

## COc1ccc(/C=N/NC(=N)C(=N)N/N=C/c2ccc(OC)c(S(=O)(=O)O)c2)cc1S(=O)(=O)O
  inhibition: 8%

## CCCCc1ccc(Nc2ccc(Nc3ccc(CCCC)cc3S(=O)(=O)O)c3c2C(=O)c2ccccc2C3=O)c(S(=O)(=O)O)c1
  inhibition: 8%

## O=C(Nc1cccc(C(=O)Nc2ccc(S(=O)(=O)O)c3cc(S(=O)(=O)O)cc(S(=O)(=O)O)c23)c1)Nc1cccc(C(=O)Nc2cccc3c(S(=O)(=O)O)c(S(=O)(=O)O)cc(S(=O)(=O)O)c23)c1
  inhibition: 27%

## CC(=O)Nc1ccc(/N=N/c2c(S(=O)(=O)O)cc3cc(NC(=O)Nc4ccc5c(O)c(/N=N/c6ccccc6)c(S(=O)(=O)O)cc5c4)ccc3c2O)cc1
  inhibition: 17%

## Cc1cc(C)c(S(=O)(=O)O)c(C)c1Nc1ccc(Nc2c(C)cc(C)c(S(=O)(=O)O)c2C)c2c1C(=O)c1ccccc1C2=O
  inhibition: 13%

## COc1cc(/N=N/c2c(C)cc(C)cc2S(=O)(=O)O)c(C)cc1/N=N/c1c(S(=O)(=O)O)cc2cc(Nc3ccccc3)ccc2c1O
  inhibition: 2%

## CC(=O)Nc1cc(S(=O)(=O)O)cc2cc(S(=O)(=O)O)c(/N=N/c3ccc(C(=O)Nc4ccc5cc(S(=O)(=O)O)ccc5c4)cc3)c(O)c12
  inhibition: 29%

## Nc1ccc2cc(S(=O)(=O)O)cc(O)c2c1/N=N/c1ccc(NC(=O)Nc2ccc(/N=N/c3c(N)ccc4cc(S(=O)(=O)O)cc(O)c34)c(S(=O)(=O)O)c2)cc1S(=O)(=O)O
  inhibition: 22%

## COc1cc(/N=N/c2cccc(S(=O)(=O)O)c2)ccc1NC(=O)Nc1ccc(/N=N/c2ccc(O)c(C(=O)O)c2)cc1
  inhibition: 21%

## Cc1cc(/N=N/c2ccc(/C=C/c3ccc(/N=N/c4cc(C)c(N)c(/N=N/c5ccc(S(=O)(=O)O)cc5)c4N)cc3S(=O)(=O)O)c(S(=O)(=O)O)c2)c(N)c(/N=N/c2ccc(S(=O)(=O)O)cc2)c1N
  inhibition: 35%

## COc1cc(S(=O)(=O)O)ccc1/N=N/C(=N\Nc1ccc(S(=O)(=O)O)cc1OC)C(N)=O
  inhibition: -1%

## O=C(CC(C(=O)O)S(=O)(=O)O)Nc1ccc(S(=O)(=O)c2ccc(NC(=O)CC(C(=O)O)S(=O)(=O)O)cc2)cc1 (stereo not given)
  inhibition: 1%

## O=S(=O)(O)c1ccccc1/C=N/NC(=S)N/N=C/c1ccccc1S(=O)(=O)O
  inhibition: 1%

## COc1ccc(/C=N/NC(=O)N/N=C/c2ccc(OC)c(S(=O)(=O)O)c2)cc1S(=O)(=O)O
  inhibition: 2%

## O=C(N/N=C/c1ccccc1S(=O)(=O)O)N/N=C/c1ccccc1S(=O)(=O)O
  inhibition: -5%

## O=C1c2ccc(S(=O)(=O)O)cc2C(=O)c2c(Nc3ccccc3)ccc(Nc3ccc(S(=O)(=O)O)cc3)c21
  inhibition: 6%

## O=C(Nc1ccc(S(=O)(=O)O)cc1)c1ccc(/N=N/c2cc(S(=O)(=O)O)c3ccccc3c2O)cc1
  inhibition: 1%

## COc1cc(/N=N/c2ccc(/N=N/c3cc(S(=O)(=O)O)ccc3S(=O)(=O)O)c(C)c2)c(C)cc1/N=N/c1ccc(NC(=O)c2ccc(N)cc2)cc1C
  inhibition: 39%

## COc1ccc(NS(=O)(=O)c2ccc(NC(CNC(C)S(=O)(=O)O)S(=O)(=O)O)cc2)cc1 (stereo not given)
  inhibition: 4%

## COc1ccc(/C=N/NC(=O)C(=O)N/N=C/c2ccc(OC)c(S(=O)(=O)O)c2)cc1S(=O)(=O)O
  inhibition: 0%

## N=C(N/N=C/c1ccccc1S(=O)(=O)O)C(=N)N/N=C/c1ccccc1S(=O)(=O)O
  inhibition: 5%

## O=C(Nc1ccc(C(=O)Nc2ccc3c(O)cc(S(=O)(=O)O)cc3c2)cc1)c1ccccc1
  inhibition: 21%

## Nc1cccc(/N=N/c2c(S(=O)(=O)O)cc3cc(Nc4ccc5c(O)c(/N=N/c6cccc(N)c6)c(S(=O)(=O)O)cc5c4)ccc3c2O)c1
  inhibition: 33%

## Cc1ccc(Nc2ccc(Nc3ccc(C)cc3S(=O)(=O)O)c3c2C(=O)c2ccccc2C3=O)c(S(=O)(=O)O)c1
  inhibition: 8%

## O=C(Nc1ccc(S(=O)(=O)c2ccc(NC(=O)Nc3ccc4cc(S(=O)(=O)O)ccc4c3)cc2)cc1)Nc1ccc2cc(S(=O)(=O)O)ccc2c1
  inhibition: 43%

## O=C1Nc2ccc(S(=O)(=O)O)cc2/C1=N/Nc1ccccc1[N+](=O)[O-]
  inhibition: 8%

## Cc1cc(C(O)(c2ccc(Nc3ccccc3)cc2)c2ccc(Nc3ccc(S(=O)(=O)O)cc3)cc2)ccc1N (stereo not given)
  inhibition: 65%

## O=C(Nc1ccc2c(O)c(/N=N/c3ccccc3)c(S(=O)(=O)O)cc2c1)Nc1ccc2c(O)c(/N=N/c3ccccc3)c(S(=O)(=O)O)cc2c1
  inhibition: 23%

## Nc1ccc2c(O)c(/N=N/c3ccc(-c4ccc(/N=N/c5c(S(=O)(=O)O)cc6cc(S(=O)(=O)O)c(/N=N/c7cc(O)ccc7O)c(N)c6c5O)cc4)cc3)c(S(=O)(=O)O)cc2c1
  inhibition: 1%

## O=C(Nc1ccccc1)C(=N/Nc1cc(S(=O)(=O)O)ccc1O)/N=N/c1cc(S(=O)(=O)O)ccc1O
  inhibition: 0%

## O=C(O)c1cc(O)c(O)c(OC(=O)c2cc(O)c(O)c(O)c2CNc2ccc3cc(S(=O)(=O)O)cc(S(=O)(=O)O)c3c2)c1
  inhibition: 2%

## Nc1cccc(/N=N/c2c(S(=O)(=O)O)cc3cc(NC(=O)Nc4ccc5c(O)c(/N=N/c6cccc(N)c6)c(S(=O)(=O)O)cc5c4)ccc3c2O)c1
  inhibition: 32%

## Nc1ccc2c(O)c(/N=N/c3ccc4c(O)cc(S(=O)(=O)O)cc4c3)c(S(=O)(=O)O)cc2c1
  inhibition: 30%

## Nc1cc(N)c(/N=N/c2cccc3c(S(=O)(=O)O)cccc23)cc1/N=N/c1cc([N+](=O)[O-])ccc1O
  inhibition: 19%

## Cc1ccc(C(=O)Nc2ccc(S(=O)(=O)O)c3cc(S(=O)(=O)O)cc(S(=O)(=O)O)c23)cc1NC(=O)c1cccc(NC(=O)Nc2cccc(C(=O)Nc3cc(C(=O)Nc4ccc(S(=O)(=O)O)c5cc(S(=O)(=O)O)cc(S(=O)(=O)O)c45)ccc3C)c2)c1
  inhibition: 27%

## O=C(Nc1ccc2c(O)cc(S(=O)(=O)O)cc2c1)c1ccc([N+](=O)[O-])cc1
  inhibition: 12%

## O=C(Nc1ccc2cc(S(=O)(=O)O)cc(O)c2c1)Nc1ccc2cc(S(=O)(=O)O)cc(O)c2c1
  inhibition: -6%

## CC(=O)Nc1cc(S(=O)(=O)O)cc2cc(S(=O)(=O)O)c(/N=N/c3ccc(C(=O)Nc4ccc(S(=O)(=O)O)cc4)cc3)c(O)c12
  inhibition: 17%

## Nc1ccc(C(=O)Nc2cccc(C(=O)Nc3ccc4c(O)c(/N=N/c5ccc(/N=N/c6ccc(S(=O)(=O)O)cc6)cc5)c(S(=O)(=O)O)cc4c3)c2)cc1
  inhibition: 39%

## Nc1cc(C(=O)Nc2ccc(S(=O)(=O)O)cc2)ccc1C(=O)Nc1ccc(S(=O)(=O)O)cc1
  inhibition: -2%

## O=C(Nc1ccc2cc(S(=O)(=O)O)ccc2c1)c1ccc([N+](=O)[O-])cc1
  inhibition: -1%

## O=C(N/N=C/c1ccccc1S(=O)(=O)O)C(=O)N/N=C/c1ccccc1S(=O)(=O)O
  inhibition: -2%

## O=C(N/N=C/c1ccc(O)c(S(=O)(=O)O)c1)C(=O)N/N=C/c1ccc(O)c(S(=O)(=O)O)c1
  inhibition: 5%

## Nc1ccc(NC(=O)c2ccc(C(=O)Nc3ccc4c(O)cc(S(=O)(=O)O)cc4c3)cc2)cc1
  inhibition: 20%

## O=C1/C(=C2\Nc3ccc(S(=O)(=O)O)cc3C2=O)Nc2ccc(S(=O)(=O)O)cc21
  inhibition: 12%

## O=C(Nc1cccc(C(=O)Nc2ccc3cc(S(=O)(=O)O)cc(S(=O)(=O)O)c3c2)c1)Nc1cccc(C(=O)Nc2ccc3cc(S(=O)(=O)O)cc(S(=O)(=O)O)c3c2)c1
  inhibition: 29%

## Cc1ccc(C(=O)Nc2ccc(S(=O)(=O)[O-])c3cc(S(=O)(=O)O)cc(S(=O)(=O)[O-])c23)cc1NC(=O)c1cccc(NC(=O)Nc2cccc(C(=O)Nc3cc(C(=O)Nc4ccc(S(=O)(=O)O)c5cc(S(=O)(=O)O)cc(S(=O)(=O)O)c45)ccc3C)c2)c1.Cc1ccc(C)c2c1c(NCCCCCCNc1cc(C)[n+](C)c3c(C)ccc(C)c13)cc(C)[n+]2C
  inhibition: 6%

## Nc1ccc(C(=O)Nc2ccc(C(=O)Nc3ccc4cc(S(=O)(=O)O)cc(S(=O)(=O)O)c4c3)cc2)cc1
  inhibition: 5%

## O=C(Nc1cc(O)ccc1Oc1cc(O)c(O)cc1S(=O)(=O)O)Nc1cc(O)ccc1Oc1cc(O)c(O)cc1S(=O)(=O)O
  inhibition: 0%

## O=C(O)c1ccccc1-c1c2cc/c(=N\c3ccccc3)cc-2oc2cc(Nc3ccc(S(=O)(=O)O)cc3)ccc12
  inhibition: 27%

## O=S(=O)(O)c1ccc(/N=N/Nc2ccc(S(=O)(=O)O)cc2)cc1
  inhibition: 1%

## Nc1ccc(C(=O)Nc2ccc(NC(=O)Nc3ccc(NC(=O)c4ccc(N)cc4)c(S(=O)(=O)O)c3)cc2S(=O)(=O)O)cc1
  inhibition: 12%

## O=C(Nc1ccc2c(O)cc(S(=O)(=O)O)cc2c1)Nc1ccc2c(O)cc(S(=O)(=O)O)cc2c1
  inhibition: 11%

## CCOc1cc(-c2ccc(/N=N/c3c(S(=O)(=O)O)cc4ccc(N)cc4c3O)cc2)ccc1/N=N/c1c(S(=O)(=O)O)cc2ccc(N)cc2c1O
  inhibition: 39%

## Nc1c(S(=O)(=O)O)cc(Nc2cccc(S(=O)(=O)/C=C/S(=O)(=O)O)c2)c2c1C(=O)c1ccccc1C2=O
  inhibition: 43%

## NC(Cc1ccc(O)cc1)C(=O)NCCS(=O)(=O)O (stereo not given)
  inhibition: 1%

## Cc1ccc(Nc2cccc3c2C(=O)c2cccc(Nc4ccc(C)c(S(=O)(=O)O)c4)c2C3=O)cc1S(=O)(=O)O
  inhibition: 4%

## Nc1ccc(C(=O)Nc2ccc(C(=O)Nc3ccc(/C=C/c4ccc(NC(=O)c5ccc(N)cc5)cc4S(=O)(=O)O)c(S(=O)(=O)O)c3)cc2)cc1
  inhibition: 0%

## Cc1[nH]n(-c2cc(S(=O)(=O)O)ccc2O)c(=O)c1/N=N/c1c(NC(=O)c2ccc(N)cc2)ccc2cc(S(=O)(=O)O)ccc12
  inhibition: 49%

## O=C(N/N=C/c1ccc(O)c(S(=O)(=O)O)c1)N/N=C/c1ccc(O)c(S(=O)(=O)O)c1
  inhibition: 6%

## O=S(=O)(O)c1ccc(O)c(/N=N/C=N/Nc2cc(S(=O)(=O)O)ccc2O)c1
  inhibition: -1%

## Cc1cc(C)c(/N=N/c2cc(C)c(/N=N/c3c(S(=O)(=O)O)cc4cc(Nc5ccccc5)ccc4c3O)cc2C)c(S(=O)(=O)O)c1
  inhibition: 27%

## O=C(Nc1ccc2cc(S(=O)(=O)O)cc(S(=O)(=O)O)c2c1)Nc1ccc2cc(S(=O)(=O)O)cc(S(=O)(=O)O)c2c1
  inhibition: 0%
